Assay results as given in ChEMBL document CHEMBL5046323, “Discovery of Phospholipase D Inhibitors with Improved Drug-like Properties and Central Nervous System Penetrance” (ACS Med Chem Lett, 2022).

Legend:
Phospholipase D1 = target: T1, Phospholipase D1 (Homo sapiens, UniProt Q13393); test: Inhibition of PLD1 (unknown origin) expressed in human HEK cells by immunoprecipitation assay; format: cell-based
T1 sequence (Q13393 whole entry): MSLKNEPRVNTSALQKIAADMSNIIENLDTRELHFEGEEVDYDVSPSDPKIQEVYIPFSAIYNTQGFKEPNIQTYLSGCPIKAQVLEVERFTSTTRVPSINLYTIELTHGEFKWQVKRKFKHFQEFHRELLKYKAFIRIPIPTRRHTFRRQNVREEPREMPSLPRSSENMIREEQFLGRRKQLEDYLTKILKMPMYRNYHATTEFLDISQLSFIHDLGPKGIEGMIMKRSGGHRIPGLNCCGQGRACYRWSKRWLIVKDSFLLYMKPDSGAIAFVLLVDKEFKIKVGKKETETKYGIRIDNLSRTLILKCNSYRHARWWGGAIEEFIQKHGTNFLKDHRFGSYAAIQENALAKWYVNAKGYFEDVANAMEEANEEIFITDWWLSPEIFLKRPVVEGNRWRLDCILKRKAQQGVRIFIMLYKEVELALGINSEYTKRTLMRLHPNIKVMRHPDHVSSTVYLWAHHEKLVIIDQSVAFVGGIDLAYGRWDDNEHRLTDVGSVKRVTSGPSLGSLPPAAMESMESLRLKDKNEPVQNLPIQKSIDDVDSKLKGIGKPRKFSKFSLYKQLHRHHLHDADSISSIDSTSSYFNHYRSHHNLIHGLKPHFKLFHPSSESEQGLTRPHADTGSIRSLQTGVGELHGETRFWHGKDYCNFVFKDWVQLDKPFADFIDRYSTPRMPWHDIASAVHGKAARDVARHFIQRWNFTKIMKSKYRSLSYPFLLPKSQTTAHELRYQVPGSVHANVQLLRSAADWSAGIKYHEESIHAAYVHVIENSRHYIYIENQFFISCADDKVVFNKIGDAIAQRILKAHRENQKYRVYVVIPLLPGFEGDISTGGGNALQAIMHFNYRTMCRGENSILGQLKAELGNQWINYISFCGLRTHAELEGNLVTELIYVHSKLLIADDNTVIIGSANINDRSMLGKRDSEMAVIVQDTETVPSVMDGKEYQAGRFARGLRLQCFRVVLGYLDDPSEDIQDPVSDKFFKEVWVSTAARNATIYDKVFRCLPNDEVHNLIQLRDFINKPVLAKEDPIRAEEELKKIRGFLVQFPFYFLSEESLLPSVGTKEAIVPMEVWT

Phospholipase D2 = Phospholipase D2 (Homo sapiens, UniProt O14939); test: Inhibition of PLD2 (unknown origin) expressed in human HEK cells by immunoprecipitation; format: cell-based
Sequence of Phospholipase D2 (O14939 whole entry): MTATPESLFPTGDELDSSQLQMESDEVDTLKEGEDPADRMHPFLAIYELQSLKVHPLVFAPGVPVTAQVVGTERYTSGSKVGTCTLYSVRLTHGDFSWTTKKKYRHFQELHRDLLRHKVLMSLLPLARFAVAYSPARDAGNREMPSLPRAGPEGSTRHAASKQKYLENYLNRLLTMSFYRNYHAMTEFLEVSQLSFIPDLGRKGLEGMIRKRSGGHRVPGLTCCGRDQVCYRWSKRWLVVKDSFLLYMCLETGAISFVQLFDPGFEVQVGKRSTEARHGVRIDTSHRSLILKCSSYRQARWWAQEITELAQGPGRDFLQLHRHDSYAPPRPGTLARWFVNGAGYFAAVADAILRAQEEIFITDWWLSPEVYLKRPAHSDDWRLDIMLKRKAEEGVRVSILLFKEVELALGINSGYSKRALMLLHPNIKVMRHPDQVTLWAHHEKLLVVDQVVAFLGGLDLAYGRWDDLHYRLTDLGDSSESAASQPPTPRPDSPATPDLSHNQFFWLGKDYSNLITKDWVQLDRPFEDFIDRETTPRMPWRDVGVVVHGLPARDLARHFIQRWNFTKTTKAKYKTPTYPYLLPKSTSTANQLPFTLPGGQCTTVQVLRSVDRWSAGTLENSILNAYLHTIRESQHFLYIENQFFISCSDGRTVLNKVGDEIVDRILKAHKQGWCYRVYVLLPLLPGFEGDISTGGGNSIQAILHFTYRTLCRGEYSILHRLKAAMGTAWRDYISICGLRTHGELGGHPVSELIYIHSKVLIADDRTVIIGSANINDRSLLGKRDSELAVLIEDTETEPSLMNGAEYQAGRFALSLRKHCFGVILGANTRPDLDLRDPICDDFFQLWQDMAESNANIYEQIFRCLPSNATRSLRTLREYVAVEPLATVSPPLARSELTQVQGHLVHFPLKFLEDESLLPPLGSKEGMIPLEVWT
In short: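 PLD1 or PLD2 immunoprecipitated from HEK-293 cell lysates and captured on plate with an antibody (ELISA format); 08:0 phosphatidylcholine substrate; released choline detected by Amplex Red readout.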

[1] = Microsomal stability in human liver microsomes assessed as intrinsic clearance; format: ADME, Microsome; settings: read-out: CLH
In short: (§1)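 Intrinsic clearance (CLint) determined in rat or human liver microsomes.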

[2] = Microsomal stability in rat liver microsomes assessed as intrinsic clearance; format: ADME, Microsome; settings: read-out: CLH; in short: as §1
MDR1 (P-gp) = test: Efflux ratio of apparent permeability from basolateral to apical side over apical to basolateral side in dog MDCK-MDR1 cells; format: ADME, cell-based, Canis lupus familiaris
In short: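 Efflux ratio calculated as Papp(B–A)/Papp(A–B) across MDR1-transfected MDCK monolayers.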

[3] = Unbound clearance in iv dosed rat administered as cassette dose; format: ADME, organism-based; settings: in vivo
In short: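 Rat IV clearance from cassette dosing; unbound clearance calculated as CL/fu.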

BCRP = test: Efflux ratio of apparent permeability from basolateral to apical side over apical to basolateral side in dog MDCK-BCRP cells; format: ADME, cell-based, Canis lupus familiaris
Cytochrome P450 1A2 = target: T2, Cytochrome P450 1A2 (Homo sapiens, UniProt P05177); test: Inhibition of CYP1A2 (unknown origin); format: ADME
T2 sequence (P05177 whole entry): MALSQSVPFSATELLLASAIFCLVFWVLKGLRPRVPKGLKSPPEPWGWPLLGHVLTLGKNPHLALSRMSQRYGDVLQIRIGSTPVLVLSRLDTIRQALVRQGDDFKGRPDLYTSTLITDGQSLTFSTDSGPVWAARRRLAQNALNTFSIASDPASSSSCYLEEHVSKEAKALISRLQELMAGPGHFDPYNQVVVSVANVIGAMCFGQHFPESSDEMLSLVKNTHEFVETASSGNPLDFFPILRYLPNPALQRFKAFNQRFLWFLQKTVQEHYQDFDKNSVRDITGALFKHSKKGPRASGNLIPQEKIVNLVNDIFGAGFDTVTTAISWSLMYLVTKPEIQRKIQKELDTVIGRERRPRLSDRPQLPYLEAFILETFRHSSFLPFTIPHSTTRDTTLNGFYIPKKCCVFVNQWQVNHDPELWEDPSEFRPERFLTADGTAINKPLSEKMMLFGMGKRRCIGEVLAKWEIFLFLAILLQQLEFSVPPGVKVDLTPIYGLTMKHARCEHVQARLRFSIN

Cytochrome P450 2D6 = Cytochrome P450 2D6 (Homo sapiens, UniProt P10635); test: Inhibition of CYP2D6 (unknown origin); format: ADME
Sequence of Cytochrome P450 2D6 (P10635 whole entry): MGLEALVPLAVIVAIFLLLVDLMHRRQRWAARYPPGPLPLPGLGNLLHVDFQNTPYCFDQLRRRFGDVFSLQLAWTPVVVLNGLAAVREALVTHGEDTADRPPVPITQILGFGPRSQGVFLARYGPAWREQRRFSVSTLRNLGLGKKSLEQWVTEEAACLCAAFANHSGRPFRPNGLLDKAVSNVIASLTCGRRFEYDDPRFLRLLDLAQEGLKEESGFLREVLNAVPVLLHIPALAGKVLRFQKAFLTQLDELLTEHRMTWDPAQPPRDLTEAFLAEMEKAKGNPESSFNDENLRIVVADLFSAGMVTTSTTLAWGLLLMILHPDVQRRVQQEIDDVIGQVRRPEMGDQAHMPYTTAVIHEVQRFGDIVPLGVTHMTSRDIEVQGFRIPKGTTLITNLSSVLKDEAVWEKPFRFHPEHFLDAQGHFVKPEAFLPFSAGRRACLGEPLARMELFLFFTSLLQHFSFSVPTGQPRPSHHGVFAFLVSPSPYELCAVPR

[4] = target: Voltage-gated inwardly rectifying potassium channel KCNH2 (Homo sapiens, UniProt Q12809); test: Inhibition of human ERG; format: toxicity
Sequence of Voltage-gated inwardly rectifying potassium channel KCNH2 (Q12809 whole entry): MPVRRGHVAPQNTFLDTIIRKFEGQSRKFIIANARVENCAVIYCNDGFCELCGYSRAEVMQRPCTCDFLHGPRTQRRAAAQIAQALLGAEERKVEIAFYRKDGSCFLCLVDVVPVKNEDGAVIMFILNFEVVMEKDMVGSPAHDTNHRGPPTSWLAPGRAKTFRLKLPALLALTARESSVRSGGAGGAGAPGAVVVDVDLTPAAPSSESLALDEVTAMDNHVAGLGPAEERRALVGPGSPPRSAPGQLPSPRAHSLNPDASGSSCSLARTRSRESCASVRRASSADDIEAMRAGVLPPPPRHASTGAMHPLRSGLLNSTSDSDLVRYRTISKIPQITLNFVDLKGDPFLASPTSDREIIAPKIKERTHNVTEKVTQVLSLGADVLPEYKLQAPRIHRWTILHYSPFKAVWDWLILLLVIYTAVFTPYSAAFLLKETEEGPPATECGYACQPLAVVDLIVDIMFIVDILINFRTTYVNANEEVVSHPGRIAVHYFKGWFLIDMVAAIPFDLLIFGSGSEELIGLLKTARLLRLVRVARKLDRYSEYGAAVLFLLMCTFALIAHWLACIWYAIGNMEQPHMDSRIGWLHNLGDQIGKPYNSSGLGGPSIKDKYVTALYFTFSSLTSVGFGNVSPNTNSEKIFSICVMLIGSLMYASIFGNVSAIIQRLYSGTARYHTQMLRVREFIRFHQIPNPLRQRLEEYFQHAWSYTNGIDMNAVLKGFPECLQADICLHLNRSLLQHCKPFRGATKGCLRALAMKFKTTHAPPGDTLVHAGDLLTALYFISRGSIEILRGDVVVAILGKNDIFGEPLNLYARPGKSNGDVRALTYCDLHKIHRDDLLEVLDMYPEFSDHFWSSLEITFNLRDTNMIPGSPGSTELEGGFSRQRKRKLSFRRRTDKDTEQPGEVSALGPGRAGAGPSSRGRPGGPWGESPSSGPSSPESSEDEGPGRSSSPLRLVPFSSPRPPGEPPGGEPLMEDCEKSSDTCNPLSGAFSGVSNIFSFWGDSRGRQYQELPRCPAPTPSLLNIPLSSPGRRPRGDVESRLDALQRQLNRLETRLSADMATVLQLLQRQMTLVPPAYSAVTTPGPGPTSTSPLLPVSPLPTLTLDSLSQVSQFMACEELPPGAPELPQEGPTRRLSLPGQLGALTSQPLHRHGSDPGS

[5] = Plasma protein binding in rat; format: ADME, cell-free
[6] = Plasma protein binding in rat assessed as unbound fraction; format: ADME, cell-free
[7] = Plasma protein binding in sc dosed C57BL/6 mouse by LC-MS/MS analysis; format: ADME, organism-based; settings: in vivo
[8] = Drug concentration in sc dosed C57BL/6 mouse liver measured after 30 mins by LC-FTICR-MS analysis; format: ADME, organism-based; settings: read-out: Ct
In short: (§2)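 Mice dosed subcutaneously at 10 mg/kg 15, 30 or 60 min before injection of 1-butanol-d10; tissues (liver, brain) collected 15 min after butanol injection for compound levels.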

[9] = Drug concentration in sc dosed C57BL/6 mouse liver measured after 60 mins by LC-FTICR-MS analysis; format: ADME, organism-based; settings: read-out: Ct; in short: as §2
[10] = Drug concentration in sc dosed C57BL/6 mouse brain measured after 15 mins by LC-FTICR-MS analysis; format: ADME, organism-based; settings: read-out: Ct; in short: as §2
[11] = Drug concentration in sc dosed C57BL/6 mouse brain measured after 30 mins by LC-FTICR-MS analysis; format: ADME, organism-based; settings: read-out: Ct; in short: as §2
[12] = Drug concentration in sc dosed C57BL/6 mouse brain measured after 60 mins by LC-FTICR-MS analysis; format: ADME, organism-based; settings: read-out: Ct; in short: as §2
[13] = Unbound brain concentration in sc dosed C57BL/6 mouse measured after 30 mins by LC-FTICR-MS analysis; format: ADME, organism-based; settings: in vivo, 0.5 h; in short: as §2
[14] = Unbound brain concentration in sc dosed C57BL/6 mouse measured after 60 mins by LC-FTICR-MS analysis; format: ADME, organism-based; settings: in vivo, 1 h; in short: as §2
[15] = Oral bioavailability in rat; format: ADME, organism-based; settings: in vivo
In short: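 Rat oral PK, average of two experiments with n = 3 rats each; formulation HPMC/Tween.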

[16] = target: Phospholipase D1 (Homo sapiens) (UniProt Q13393); test: Inhibition of PLD1 in human Calu-1 cells assessed as reduction in d9-phosphobutanol formation by mass spectrometry-based transphosphatidylation assay

C[C@@H]1CN(C(=O)[C@H](C)N2CCC(n3c(=O)[nH]c4ccccc43)CC2)C[C@@H](C)N1
IC50 (Phospholipase D1): 44 nM
IC50 (Phospholipase D2): 230 nM
CLint scaled [1]: 6 mL/min/kg
CLint scaled [2]: 64 mL/min/kg
efflux ratio (MDR1 (P-gp)): 9.2
CL free [3]: 84 mL/min/kg
efflux ratio (BCRP): 1.2
IC50 (Cytochrome P450 1A2): > 10000 nM
IC50 (Cytochrome P450 2D6): > 10000 nM
IC50 [4]: > 30000 nM
PPB [5]: 36.3%
Fu [6]: 10.8%
PPB [7]: 17.2%
concentration at 0.5 h [8]: 7160 ng/g
concentration at 1 h [9]: 7380 ng/g
concentration at 0.25 h [10]: 83.8 ng/g
concentration at 0.5 h [11]: 109 ng/g
concentration at 1 h [12]: 117 ng/g
Drug uptake(free) [13]: 49.5 nM
Drug uptake(free) [14]: 53.2 nM
bioavailability [15]: 21%
IC50 [16]: 6 nM
